Among the data in ChEMBL document CHEMBL3244396, “Synthesis and antileukemic activity of 5-substituted 2,3-dihydro-6,7-bis(hydroxymethyl)-1H-pyrrolizine diesters” (J Med Chem, 1977) are Activity, T/C and EC50 values, retold here.

Values after ≈ are worked out from the molar mass of the structure shown.

Data set [1] concerns Mus musculus. The data set is described as follows: Toxicity in female CDF1 mouse allografted with mouse L1210 cells assessed as animal survival at 50 mg/kg, ip administered daily for 9 days as Klucel suspension starting 24 hrs after tumor inoculation measured on fifth day. Details: dose 50 mg/kg, route intraperitoneal. Conditions: in vivo. In kind it is organism-based. An outline of the steps:
(§1)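 L1210 leukemia passaged as ascitic fluid and inoculated ip. Test agent given ip as a Klucel (hydroxypropylcellulose) suspension, nine daily doses starting 24 h after tumor inoculation. Acute toxicity read as toxicity-day survivors per group (out of 6), recorded on day 5. Animal weight difference T − C was also recorded. Follows NCI screening protocols.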

For data set [2], the system named is L1210. The data set is described as follows: Antileukemic activity against mouse L1210 cells allografted in male CDF1 mouse assessed as host mean survival time at 100 mg/kg, ip administered daily for 9 days as Klucel suspension starting 24 hrs after tumor inoculation relative to control. In kind it is functional. The note with it: route intraperitoneal. An outline of the steps:
(§2)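 L1210 leukemia given as an ascitic fluid cell inoculum, ip, to mice of the strain and sex in each line. Test material was given ip for nine daily doses starting 24 h after inoculation, in a Klucel (hydroxypropylcellulose) suspension. Read-out is mean survival time as %T/C versus controls, with >125 taken as significant.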

For data set [3], the system named is L1210. The data set is described as follows: Antileukemic activity against mouse L1210 cells allografted in female CDF1 mouse assessed as host mean survival time at 50 mg/kg, ip administered daily for 9 days as Klucel suspension starting 24 hrs after tumor inoculation relative to control. In kind it is functional. Conditions: route intraperitoneal. In short, it runs like this: as §2

Data set [4] has as its system L1210. Put plainly: Antileukemic activity against mouse L1210 cells allografted in female CDF1 mouse assessed as host mean survival time at 100 mg/kg, ip administered daily for 9 days as Klucel suspension starting 24 hrs after tumor inoculation relative to control. In kind it is functional. Conditions: route intraperitoneal. An outline of the steps: as §2
Data set [5] deals with L1210. The data set is described as follows: Antileukemic activity against mouse L1210 cells allografted in male CDF1 mouse assessed as change in body weight at 100 mg/kg, ip administered daily for 9 days as Klucel suspension starting 24 hrs after tumor inoculation. In kind it is functional. Conditions: route intraperitoneal. An outline of the steps: (§3)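 Ascitic fluid carrying L1210 cells was inoculated ip. Compound was given ip as a Klucel (hydroxypropylcellulose) suspension in nine daily doses, starting 24 h after inoculation. Body-weight difference (treated minus control) was recorded on day 5. Survival was scored as %T/C of mean survival time.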

Data set [6] deals with L1210. Put plainly: Antileukemic activity against mouse L1210 cells allografted in female CDF1 mouse assessed as change in body weight at 100 mg/kg, ip administered daily for 9 days as Klucel suspension starting 24 hrs after tumor inoculation. Conditions: route intraperitoneal. The class given is functional. An outline of the steps: as §3
Data set [7] deals with L1210. The data set is described as follows: Antileukemic activity against mouse L1210 cells allografted in female CDF1 mouse assessed as host mean survival time at 200 mg/kg, ip administered daily for 9 days as Klucel suspension starting 24 hrs after tumor inoculation relative to control. The class given is functional. Conditions: route intraperitoneal. An outline of the steps: as §2

Data set [8] is described as follows: Cytotoxicity against human 9KB cells treated as ethanol solution. In kind it is functional. The note with it: read-out: ED50 (the source's name). In short, it runs like this: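 Compound applied as an ethanol solution; activity read out as ED50 under the general screening protocol.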
Data set [9] deals with Mus musculus. Put plainly: Toxicity in female CDF1 mouse allografted with mouse L1210 cells assessed as animal survival at 400 mg/kg, ip administered daily for 9 days as Klucel suspension starting 24 hrs after tumor inoculation measured on fifth day. In kind it is organism-based. Further details: dose 400 mg/kg, route intraperitoneal. The note with it: in vivo. In short, it runs like this:
as §1

The subject of data set [10] is L1210. Put plainly: Antileukemic activity against mouse L1210 cells allografted in male CDF1 mouse assessed as host mean survival time at 200 mg/kg, ip administered daily for 9 days as Klucel suspension starting 24 hrs after tumor inoculation relative to control. The class given is functional. Conditions: route intraperitoneal. An outline of the steps:
as §2

The subject of data set [11] is L1210. The data set is described as follows: Antileukemic activity against mouse L1210 cells allografted in female CDF1 mouse assessed as change in body weight at 200 mg/kg, ip administered daily for 9 days as Klucel suspension starting 24 hrs after tumor inoculation. In kind it is functional. Conditions: route intraperitoneal. An outline of the steps:
as §3

For data set [12], the system named is Mus musculus. Put plainly: Toxicity in male CDF1 mouse allografted with mouse L1210 cells assessed as animal survival at 100 mg/kg, ip administered daily for 9 days as Klucel suspension starting 24 hrs after tumor inoculation measured on fifth day. In kind it is organism-based. Details: dose 100 mg/kg, route intraperitoneal. The note with it: in vivo. An outline of the steps:
as §1

In data set [13] the test system is L1210. The data set is described as follows: Antileukemic activity against mouse L1210 cells allografted in female CDF1 mouse assessed as change in body weight at 400 mg/kg, ip administered daily for 9 days as Klucel suspension starting 24 hrs after tumor inoculation. Conditions: route intraperitoneal. The class given is functional. An outline of the steps:
as §3

Data set [14] concerns L1210. Put plainly: Antileukemic activity against mouse L1210 cells allografted in female CDF1 mouse assessed as change in body weight at 50 mg/kg, ip administered daily for 9 days as Klucel suspension starting 24 hrs after tumor inoculation. The class given is functional. Conditions: route intraperitoneal. An outline of the steps:
as §3

Data set [15] has as its system Mus musculus. The data set is described as follows: Toxicity in male CDF1 mouse allografted with mouse L1210 cells assessed as animal survival at 200 mg/kg, ip administered daily for 9 days as Klucel suspension starting 24 hrs after tumor inoculation measured on fifth day. In kind it is organism-based. Details: dose 200 mg/kg, route intraperitoneal. The note with it: in vivo. In short, it runs like this:
as §1

Data set [16] relates to L1210. Put plainly: Antileukemic activity against mouse L1210 cells allografted in male CDF1 mouse assessed as change in body weight at 50 mg/kg, ip administered daily for 9 days as Klucel suspension starting 24 hrs after tumor inoculation. The class given is functional. Conditions: route intraperitoneal. In short, it runs like this:
as §3

For data set [17], the system named is L1210. The data set is described as follows: Antileukemic activity against mouse L1210 cells allografted in male CDF1 mouse assessed as host mean survival time at 50 mg/kg, ip administered daily for 9 days as Klucel suspension starting 24 hrs after tumor inoculation relative to control. The class given is functional. Conditions: route intraperitoneal. An outline of the steps: as §2

Data set [18] concerns L1210. The data set is described as follows: Antileukemic activity against mouse L1210 cells allografted in male CDF1 mouse assessed as change in body weight at 200 mg/kg, ip administered daily for 9 days as Klucel suspension starting 24 hrs after tumor inoculation. Conditions: route intraperitoneal. In kind it is functional. An outline of the steps: as §3
Data set [19] concerns Mus musculus. Put plainly: Toxicity in male CDF1 mouse allografted with mouse L1210 cells assessed as animal survival at 50 mg/kg, ip administered daily for 9 days as Klucel suspension starting 24 hrs after tumor inoculation measured on fifth day. In kind it is organism-based. Details: dose 50 mg/kg, route intraperitoneal. Conditions: in vivo. An outline of the steps:
as §1

What is called T/C is the result in the treated group divided by that in the control group, in per cent. For `COc1ccc(-c2c(COC(C)=O)c(COC(C)=O)c3n2CCC3)cc1`, the Activity result in [1] is reported as “Non-toxic”; in [5], -7.2 g; in data set [6], -2.5 g; in data set [9] it was “Toxic”; in data set [11], -2.5 g; in [12] it was “Non-toxic”. Besides, the Activity in data set [13] is reported as -0.1 g; in [14] it was -1 g; in data set [15] it was “Non-toxic”; in [16] it was -2.9 g; in data set [18], -5.2 g; in [19] it was “Non-toxic”. Further, the T/C in data set [2] is recorded as 78%; in data set [3], 77%; in [4] it was 65%; in data set [7], 65%; in data set [10], 130%; in data set [17] it was 113%. In addition, the EC50 in [8] came to 2.5 µg/mL (≈ 6.99 µM).
